Measurements: ChEMBL document CHEMBL4513216, “Probing the Open Global Health Chemical Diversity Library for Multistage-Active Starting Points for Next-Generation Antimalarials” (ACS Infect Dis, 2020)

test: Toxicity liver stage against HepG2, at 10uM; type: cell-based; set-up: test concentration 10 uM, cell line HepG2-A16-CD81EGFP; settings: human, HepG2-A16-CD81EGFP cells; read-out: INHIBITION
In short: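 Uninfected HepG2-A16-CD81EGFP cells, 3 × 10^3 per well, 1536-well, plated on prespotted compound at 10 μM final, parasite-free screening media added to match infected plates; puromycin 10 μM positive, DMSO 0.5% negative; run in parallel with 48 h PbLuc assay at 37 °C, 5% CO2; viability by CellTiter-Glo luminescence, normalized to controls.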

Point of comparison: `CSCCC(NC(=O)c1ccc2ccccc2n1)C(=O)NC1CC1` (stereo not given), cytotoxicity at 10 µM -7.03%. Against it:
- CC(C)CCN1CC[C@H](c2nnc(Cc3c[nH]c4ccccc34)o2)C1 — higher, 0.167%
- O=C(NC1CCS(=O)(=O)C1)c1cn(C2CC2)c(=O)c2ccccc12 (stereo not given) — higher, -5.65%
- Cc1ccncc1NC(=O)C1CSc2ncc(C)c(=O)n2C1 (stereo not given) — higher, -6.53%
- CCNC(=O)N1CCC2(CC1)CCn1c(C3CC3)cnc12 — higher, 1.89%
- Cn1cccc1C(=O)N1CC[C@H]2[C@@H]1CCC(=O)N2c1ccccc1 — higher, -6.53%
- c1ccc(CN2CCOC3(CCCN(c4nccs4)C3)C2)cc1 (stereo not given) — higher, 13.7%
- Cn1ncc2c1C(COCC1CC1)CN(Cc1cccnc1)C2 (stereo not given) — higher, 11.4%
- c1cncc(OCC2CN(Cc3ccco3)Cc3nccn3C2)c1 (stereo not given) — lower, -20.4%
- CCc1cc(=O)n(CC(=O)N2CCCCC2)c(-c2cccc(F)c2)n1 — higher, 11.4%
- CCOC(=O)Cn1ccc(NC(=O)Cc2ccccc2F)n1 — higher, 3.33%
- Cc1nc(NCc2nonc2C)cc(C(C)Cn2nc(C)c(C)c2C)n1 (stereo not given) — higher, 7.03%
- CCOc1ccc(CN2CCC(c3nc(C)cc(C)n3)C2)cc1CO (stereo not given) — higher, 2.75%
- CCn1cc(CN2CCN(CC(O)c3cc(C)ccc3C)CC2)c(C)n1 (stereo not given) — higher, 3.41%
- CS(=O)(=O)N1CCCC(c2cncc(Nc3ccccn3)n2)C1 (stereo not given) — higher, 0.609%
- CC(=O)N1CCCC(Cc2cncc(Br)c2)C1 (stereo not given) — lower, -9.02%
- C[C@]1(O)CCN(Cc2cccnc2)C[C@@H]1Oc1cccc(F)c1 — lower, -8.22%
- CCCC(=O)N1CCc2nc3cc(OC)c(OC)cc3c(=O)n2CC1 — lower, -13.2%
- Cc1nccc(C2CN(Cc3cc[nH]n3)CCO2)n1 (stereo not given) — higher, -6.92%
- O=C(NC1CCCCC1)N1CCn2c(nnc2C2CCCN2)C1 (stereo not given) — higher, 0.336%
- O=C1CC2(CCN(C(=O)c3ccccc3)C2)Nc2ccccc2N1 (stereo not given) — higher, 9.98%
- CN1Cc2ccccc2NC(=O)C12CCNC2 (stereo not given) — higher, 6.75%
- Cc1ccc(S(=O)(=O)Nc2ccc(N3CCSCC3)c(C(=O)O)c2)s1 — higher, 3.54%
- Cc1ccccc1-n1nccc1NC(=O)CCOC(C)C — higher, 0%
- Cc1ncc(S(=O)(=O)Nc2ccnn2C2CCCCC2)[nH]1 — higher, -6.82%
- O=C(CSCc1ccccn1)NCC1CCN(C2CC2)C1 (stereo not given) — lower, -14.8%
- NC(=O)CCN(CC(=O)NCc1ccccn1)c1ccc(F)cc1 — higher, 7.98%
- CC(=O)Nc1ccc(CNCC(O)c2ccc(C)cc2)cc1 (stereo not given) — higher, -0.684%
- Cc1cnc(C(=O)N2CCOCC2c2ccccc2)cn1 (stereo not given) — lower, -8.31%
- CCCN1CCC(N(C)CCC(=O)Nc2ccccc2SC)CC1 — higher, 15.5%
- Cc1csc(CNC(=O)NCC(C)Cn2nc(C)cc2C)n1 (stereo not given) — higher, 3.26%
- OC(CNCCn1cccn1)COc1ccc2ccccc2c1 (stereo not given) — lower, -26.4%
- O=C(c1sccc1C1CC1)N1CCN(c2cnccn2)CC1 — higher, -2.92%
- CSC(C)(C)CNC(=O)NC1CCN(CC2CC2)C1 (stereo not given) — higher, 0.811%
- COCc1ccc(C(=O)N(CCC#N)Cc2ccccn2)cc1 — higher, 14%
- Cc1noc(Cl)c1CC(=O)NCC(C)(O)c1ccc(F)cc1F (stereo not given) — higher, -0.837%
- Cc1nn(CCC#N)c(C)c1CCC(=O)N(C(C)C)C1CC1 — higher, -2.72%
- COCCCn1ccc(NC(=O)NCCCn2ccnc2)n1 — higher, -3.04%
- Cc1ccc(CNC(=O)c2c[nH]nc2NC(=O)COCC2CC2)cc1 — higher, 3.58%
- COc1cccc(SCC(=O)N2CCC(N3CCCC3=O)CC2)c1 — lower, -9.41%
- CS(=O)(=O)c1nnc(NC(=O)CCc2cc(F)ccc2F)[nH]1 — lower, -16.6%
- Cc1cc(=O)c(C(=O)N2CCN(C)c3ccccc3C2)c[nH]1 — higher, 3.53%
- CCC(C)(N)c1nc(=O)c(C)c(C)[nH]1 (stereo not given) — higher, -1.82%
- Cc1ccc2c(c1)OCCCC2NCc1nccn1CC(C)C (stereo not given) — higher, -0.77%
- O=C(c1ncncc1Cl)N1CCN(c2ccc(Cl)cc2)CC1 — higher, -2.72%
- NS(=O)(=O)CC1CCCN(C(=O)CCCC2CCCC2)C1 (stereo not given) — higher, 15.8%
- CCn1c(CN(C)CC(F)(F)F)nc2c(F)cccc21 — higher, -5.35%
- Cc1ccc(CNCC2CCCn3ccnc32)s1 (stereo not given) — lower, -15.1%
- COCCN1C(=O)CC[C@@H]2[C@@H]1CCN2S(=O)(=O)C1CC1 — lower, -98.4%
- O=C(c1ccncn1)N1CCC[C@]2(C[C@@H](OCc3ccccn3)CO2)C1 — lower, -72.9%
- O=C(c1cscn1)N1CC[C@H]2C[C@@H](c3ccncn3)O[C@@H]2C1 — lower, -76.6%
- O=C(c1ccnnc1)N1C[C@H]2CCC[C@@]2(COCC2CCOCC2)C1 — higher, -3.04%
- CC(=O)c1ccc(N2CCCC(CO)(CCc3ccccc3)C2)nc1 (stereo not given) — higher, 1.2%
- COc1ccc(-n2cccn2)c(CN2CCC3(CCCN(C)C3=O)C2)c1 (stereo not given) — higher, 10.2%
- OC[C@@H]1CCCN1c1ccc(-c2nc(CCc3ccccc3)no2)cn1 — higher, -0.134%
